Source: ChEMBL document CHEMBL4382256, “Design and Synthesis of Marine Phidianidine Derivatives as Potential Immunosuppressive Agents” (J Med Chem, 2018)
Active and inactive are the calls of the source. No cut-off for these calls is given here.

Legend:
[1] = Cytotoxicity against BALB/c mouse splenocytes after 48 hrs by CCK-8 assay; format: cell-based, Splenocyte
Outline: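 Fresh female BALB/c splenocytes (1×10^6 cells), RBC-depleted with ammonium chloride, cultured in triplicate in RPMI 1640/10% FBS with penicillin/streptomycin at 37 °C, 5% CO2 for 48 h with or without compound (DMSO stock diluted in medium). CCK-8 added, 6-8 h further incubation, absorbance 450 nm (570 nm calibration). CC50 from log(inhibitor) vs normalized response non-linear fit.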

Splenocyte [2] = test: (§1) Immunosuppressive activity in BALB/c mouse splenocytes assessed as inhibition of concanavalin A stimulated T-cell proliferation by measuring [3H]-thymidine uptake preincubated for 48 hrs followed by concanavalin A stimulation and [3H]-thymidine addition for 8 hrs measured after 48 hrs by beta-scintillation counting analysis; format: functional, cell-based
Outline: (§2)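 Female BALB/c splenocytes (5×10^5 cells), triplicate, with or without compound, stimulated with Con A 5 μg/ml (T cells) or LPS (E. coli 055:B5) 10 μg/ml (B cells). Culture 48 h at 37 °C, 5% CO2. Pulsed 8 h with 0.5 μCi/well [3H]thymidine, harvested to glass fiber filters, beta scintillation counted. IC50 from log(inhibitor) vs normalized response non-linear fit.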

Splenocyte [3] = test: as §1, with “LPS-stimulated B-cell” for “concanavalin A stimulated T-cell”, “LPS” for “concanavalin A”; format: functional, cell-based; outline: as §2
Splenocyte [4] = test: as §1, with “uptake at 50 uM” for “uptake”; format: functional, cell-based
Outline: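 Female BALB/c splenocytes (5×10^5 cells), triplicate, compound at 50 μM, Con A 5 μg/ml stimulation, 48 h at 37 °C, 5% CO2. Pulsed 8 h with 0.5 μCi/well [3H]thymidine, harvested to glass fiber filters, counted by beta scintillation.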

Mus musculus [5] = organism: Mus musculus; test: Immunosuppressive activity in BALB/c mouse CD4-positive T cells assessed as inhibition of anti-CD3/CD28 stimulated cell proliferation at 1 to 10 uM after 48 hrs by [3H]-thymidine uptake assay; format: functional
Outline: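 CD4+ T cells isolated from BALB/c spleen by immunomagnetic negative selection (purity >98%). 4×10^5 cells/well on plate-coated anti-CD3 (5 μg/ml) plus anti-CD28 (2 μg/ml), with or without compound at 10, 3 and 1 μM, for 48 h. Proliferation read by 0.5 μCi/well [3H]thymidine pulse.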

Mus musculus [6] = organism: Mus musculus; test: Immunosuppressive activity in BALB/c mouse CD4-positive T cells assessed as decrease in anti-CD3/CD28 stimulated IL-2 production at 1 to 10 uM after 24 hrs by ELISA; format: functional
Outline: (§3)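 Purified splenic CD4+ T cells (negative selection, >98% pure) stimulated with anti-CD3 (5 μg/ml) plus anti-CD28 (2 μg/ml), with or without compound at 10, 3 and 1 μM, for 24 h. Supernatant IL-2 and IFN-γ measured by mouse ELISA kits.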

Mus musculus [7] = organism: Mus musculus; test: Immunosuppressive activity in BALB/c mouse CD4-positive T cells assessed as decrease in anti-CD3/CD28 stimulated IFN-gamma production at 1 to 10 uM after 24 hrs by ELISA; format: functional; outline: as §3
[8] = Immunosuppressive activity in BALB/c mouse CD4-positive T cells assessed as anti-CD3/CD28 stimulated CD25 expression at 10 uM by phycoerythrin staining-based flow cytometric analysis (reference value: 52.5%); format: functional
Outline: (§4)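 Purified splenic CD4+ T cells stimulated with anti-CD3 (5 μg/ml) plus anti-CD28 (2 μg/ml) with or without compound at 10, 3 or 1 μM. Cells washed in PBS, stained with fixable viability dye eFluor 780 for 30 min at 4 °C, Fc-blocked with anti-CD16/CD32, stained with PE-CD25. CD25+ percentage read by flow cytometry.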

[9] = Immunosuppressive activity in BALB/c mouse CD4-positive T cells assessed as anti-CD3/CD28 stimulated CD25 expression at 3 uM by phycoerythrin staining-based flow cytometric analysis (reference value: 52.5%); format: functional; outline: as §4
[10] = Immunosuppressive activity in BALB/c mouse CD4-positive T cells assessed as anti-CD3/CD28 stimulated CD25 expression at 1 uM by phycoerythrin staining-based flow cytometric analysis (reference value: 52.5%); format: functional; outline: as §4
Mus musculus [11] = organism: Mus musculus; test: Immunosuppressive activity in BALB/c mouse CD19-positive B cells assessed as inhibition of anti-IgM/CD40 stimulated cell proliferation at 1 to 10 uM after 48 hrs by [3H]-thymidine uptake assay; format: functional
Outline: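 CD19+ B cells purified from BALB/c spleen by negative selection (purity >98%). Stimulated with F(ab')2 anti-mouse IgM (10 μg/ml) plus hamster anti-mouse CD40 (1 μg/ml), with or without compound at 10, 3 and 1 μM, 48 h. Proliferation by 0.5 μCi/well [3H]thymidine pulse.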

Mus musculus [12] = organism: Mus musculus; test: Immunosuppressive activity in BALB/c mouse CD19-positive B cells assessed as decrease in anti-IgM/CD40 stimulated IL-6 levels at 1 to 10 uM after 24 hrs by ELISA; format: functional
Outline: (§5)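 Purified splenic CD19+ B cells (negative selection, >98% pure) stimulated with F(ab')2 anti-IgM (10 μg/ml) plus anti-CD40 (1 μg/ml), with or without compound at 10, 3 and 1 μM, 24 h. Supernatant IL-6 and IL-10 measured by mouse ELISA kits.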

Mus musculus [13] = organism: Mus musculus; test: Immunosuppressive activity in BALB/c mouse CD19-positive B cells assessed as increase in anti-IgM/CD40 stimulated IL-10 levels at 1 to 10 uM after 24 hrs by ELISA; format: functional; outline: as §5
[14] = Immunosuppressive activity in BALB/c mouse CD19-positive B cells assessed as inhibition of anti-IgM/CD40 -induced decrease in IgD expression by measuring mean fluorescence intensity at 10 uM by allophycocyanin staining-based flow cytometric analysis (reference value: 5084); format: functional
[15] = Immunosuppressive activity in BALB/c mouse CD19-positive B cells assessed as inhibition of anti-IgM/CD40 -induced decrease in IgD expression by measuring mean fluorescence intensity at 3 uM by allophycocyanin staining-based flow cytometric analysis (reference value: 5084); format: functional
[16] = Immunosuppressive activity in BALB/c mouse CD19-positive B cells assessed as inhibition of anti-IgM/CD40 -induced decrease in IgD expression by measuring mean fluorescence intensity at 1 uM by allophycocyanin staining-based flow cytometric analysis (reference value: 5084); format: functional

Row | Structure (SMILES) | CC50 at 48 h [1] [µM] | IC50 (Splenocyte [2]) [µM] | IC50 (Splenocyte [3]) [µM] | other results
1 | COc1ccccc1-c1nc(Cc2c[nH]c3ccccc23)no1 | 42.2 | 16.7 | 11.1 | 
2 | COc1cc(-c2noc(-c3cccc(N)c3)n2)cc(OC)c1OC | 8.2 | 7 | 5.5 | 
3 | COc1cc(-c2noc(-c3ccccc3)n2)cc(OC)c1OC | > 50 | > 50 | > 50 | 
4 | Clc1ccc(-c2noc(Cc3c[nH]c4ccccc34)n2)cc1 | 42.8 | 22.6 | > 50 | 
5 | N=C(N)NCCCCNc1noc(Cc2c[nH]c3ccccc23)n1 |  |  |  | inhibition (Splenocyte [4]): inactive
6 | Fc1ccc(-c2noc(Cc3c[nH]c4ccccc34)n2)cc1 | 13.6 | 5.4 | 13.6 | 
7 | COc1ccc(Br)c(-c2nc(Cc3c[nH]c4ccccc34)no2)c1 | 33.6 | 13.3 | 6.9 | 
8 | COc1cc(OC)cc(-c2nc(Cc3c[nH]c4ccccc34)no2)c1 | > 50 | > 50 | 13.9 | 
9 | COc1cc(-c2noc(C34CC5CC(CC(C5)C3)C4)n2)cc(OC)c1OC | 26.5 | 2.7 | 18.8 | 
10 | O=[N+]([O-])c1ccc(-c2noc(Cc3c[nH]c4ccccc34)n2)cc1 | > 50 | > 50 | > 50 | 
11 | CCc1ccc(-c2noc(Cc3c[nH]c4ccccc34)n2)cc1 | 24.4 | 7.5 | 13.9 | 
12 | COc1cc(-c2noc(C34CCC(NC(=O)OC(C)(C)C)(CC3)CC4)n2)cc(OC)c1OC | 12.7 | 2.5 | 3.6 | 
13 | COc1cc(-c2noc(C3CC4(C3)CC(F)(F)C4)n2)cc(OC)c1OC | 28.5 | 5.2 | 5.6 | 
14 | COc1cc(-c2noc(Cc3c[nH]c4ccccc34)n2)cc(OC)c1OC | > 50 | > 50 | 2.8 | 
15 | COc1ccc(-c2nc(Cc3c[nH]c4ccccc34)no2)c(OC)c1 | 9.3 | 8.6 | 4.7 | 
16 | COc1cc(-c2noc(C34CCC(N)(CC3)CC4)n2)cc(OC)c1OC | 25.8 | 4.8 | 4.1 | 
17 | Fc1ccc(-c2nc(Cc3c[nH]c4ccccc34)no2)c(C(F)(F)F)c1 | 40.6 | 15.7 | 9.7 | 
18 | CCc1ccc(-c2nc(-c3cc(OC)c(OC)c(OC)c3)no2)cc1 | 31.3 | > 50 | > 50 | 

Row | Structure (SMILES) | CC50 at 48 h [1] [µM] | IC50 (Splenocyte [2]) [µM] | IC50 (Splenocyte [3]) [µM] | other results
19 | Fc1ccccc1-c1nc(Cc2c[nH]c3ccccc23)no1 | > 50 | > 50 | > 50 | 
20 | N=C(N)NCCNc1noc(Cc2c[nH]c3ccccc23)n1 |  |  |  | inhibition (Splenocyte [4]): inactive
21 | COc1cc(-c2noc(-c3cc(OC)c(OC)c(OC)c3)n2)cc(OC)c1OC | > 50 | 5.5 | > 50 | 
22 | N=C(N)NCCCCCNc1noc(Cc2c[nH]c3ccccc23)n1 |  |  |  | inhibition (Splenocyte [4]): inactive
23 | COc1cc(-c2noc(-c3ccc(NC(=O)OC(C)(C)C)cc3)n2)cc(OC)c1OC | 9.2 | 1.6 | 2.2 | 
24 | CCCCCCc1ccc(-c2nc(-c3cc(OC)c(OC)c(OC)c3)no2)cc1 | 25 | 23.8 | 22.9 | 
25 | COc1cccc(-c2nc(Cc3c[nH]c4ccccc34)no2)c1 | 18.4 | 18.5 | 11.1 | 
26 | CCCCc1ccc(-c2nc(Cc3c[nH]c4ccccc34)no2)cc1 | 8.2 | 11.2 | 9.8 | 
27 | COc1cc(-c2noc(-c3ccc(N)cc3)n2)cc(OC)c1OC | > 50 | 0.8 | 1.7 | inhibition (Mus musculus [5]): Active; Activity (Mus musculus [6]): Active; Activity (Mus musculus [7]): Active; Activity [8]: 19%; Activity [9]: 38.3%; Activity [10]: 52.2%; Activity (Mus musculus [11]): Active; Activity (Mus musculus [12]): Active; Activity (Mus musculus [13]): Active; Flu intensity [14]: 6995; Flu intensity [15]: 6866; Flu intensity [16]: 5281
28 | COc1cc(-c2nc(Cc3c[nH]c4ccccc34)no2)cc(OC)c1OC | > 50 | 11 | 3.1 | inhibition (Mus musculus [5]): Active; Activity (Mus musculus [6]): Active; Activity (Mus musculus [7]): Active; Activity [8]: 22%; Activity [9]: 48.6%; Activity [10]: 50.3%; Activity (Mus musculus [11]): Active; Activity (Mus musculus [12]): Active; Activity (Mus musculus [13]): Active; Flu intensity [14]: 6814; Flu intensity [15]: 6134; Flu intensity [16]: 5640
29 | COc1ccc(-c2nc(Cc3c[nH]c4ccccc34)no2)cc1 | > 50 | > 50 | > 50 | 
30 | COc1cc(/C(N)=N/OC(=O)Cc2c[nH]c3ccccc23)cc(OC)c1OC | 37.3 | 19.5 | 10.4 | 
31 | COc1ccc(OC)c(-c2nc(Cc3c[nH]c4ccccc34)no2)c1 | > 50 | > 50 | 8.4 | 
32 | CCCCc1nc(Cc2c[nH]c3ccccc23)no1 | > 50 | > 50 | > 50 | 
33 | CCCCc1ccc(-c2nc(-c3cc(OC)c(OC)c(OC)c3)no2)cc1 | 21.2 | > 50 | 36.2 | 
34 | c1ccc(-c2noc(Cc3c[nH]c4ccccc34)n2)cc1 | > 50 | > 50 | > 50 | 
35 | COc1cc(C(=O)O/N=C(\N)Cc2c[nH]c3ccccc23)cc(OC)c1OC | 10.1 | 11.9 | 6.8 | 
